In ChEMBL document CHEMBL1134817, “Mixed kappa agonists and mu agonists/antagonists as potential pharmacotherapeutics for cocaine abuse: synthesis and opioid receptor binding affinity of N-substituted derivatives of morphinan” (Bioorg Med Chem Lett, 2001) one finds Ki and Selectivity data, which are given here for 27 compounds.

Assay [1] concerns the target T1, Kappa-type opioid receptor (Cavia porcellus, UniProt P41144). The assay can be described thus: Binding affinity towards guinea pig Opioid receptor kappa 1 using radioligand [3H]U-69593. In short, it runs like this:
(§1)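 Competitive displacement binding on guinea pig brain membranes. Each receptor was labelled with its own tritiated radioligand: [³H]DAMGO (μ agonist) for μ, [³H]naltrindole (δ antagonist) for δ, and [³H]U69593 (κ agonist) for κ. The method follows an earlier protocol.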

The next assay has as its target Mu-type opioid receptor (Cavia porcellus, UniProt P97266). The assay can be described thus: Binding affinity towards Opioid receptor mu 1 in guinea pig brain membranes using [3H]DAMGO as radioligand. It counts as cell membranes, Membrane. The method, boiled down: as §1
Assay [2] addresses Opioid receptors; delta & kappa (Homo sapiens) (UniProt P41145+P41143). Nature of the assay: Selectivity ratio of kappa opioid receptor to that of delta opioid receptor in guinea pig brain membranes. It counts as cell membranes. Conditions: Cavia porcellus; target entry is the homologue from another species.
Assay [3] addresses Opioid receptors; mu & kappa (Homo sapiens) (UniProt P41145+P35372). Nature of the assay: Selectivity ratio of kappa opioid receptor to that of mu opioid receptor in guinea pig brain membranes. It counts as cell membranes. Particulars: Cavia porcellus; target entry is the homologue from another species.
For assay [4], the target named is T1, Kappa-type opioid receptor. Nature of the assay: Binding affinity towards Opioid receptor kappa 1 in guinea pig brain membranes using [3H]U-69593 as radioligand. The assay is classed as cell membranes, Membrane. In short, it runs like this:
as §1

Assay [5] in a line: Binding affinity towards Opioid receptor delta 1 in guinea pig brain membranes using [3H]naltrindole as radioligand.

Chain of Opioid receptors; delta & kappa (Homo sapiens) (P41143 whole entry, looked up): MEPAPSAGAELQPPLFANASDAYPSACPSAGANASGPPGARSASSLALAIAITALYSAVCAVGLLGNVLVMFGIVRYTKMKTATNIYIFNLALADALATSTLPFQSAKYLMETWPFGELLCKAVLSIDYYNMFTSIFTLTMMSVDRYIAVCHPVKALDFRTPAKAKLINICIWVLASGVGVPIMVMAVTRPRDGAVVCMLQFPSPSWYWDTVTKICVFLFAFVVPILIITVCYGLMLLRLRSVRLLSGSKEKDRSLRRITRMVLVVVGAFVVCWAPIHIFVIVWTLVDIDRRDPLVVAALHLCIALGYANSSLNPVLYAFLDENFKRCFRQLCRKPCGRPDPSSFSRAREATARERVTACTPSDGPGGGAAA
Chain of Opioid receptors; delta & kappa (Homo sapiens) (P41145 whole entry, looked up): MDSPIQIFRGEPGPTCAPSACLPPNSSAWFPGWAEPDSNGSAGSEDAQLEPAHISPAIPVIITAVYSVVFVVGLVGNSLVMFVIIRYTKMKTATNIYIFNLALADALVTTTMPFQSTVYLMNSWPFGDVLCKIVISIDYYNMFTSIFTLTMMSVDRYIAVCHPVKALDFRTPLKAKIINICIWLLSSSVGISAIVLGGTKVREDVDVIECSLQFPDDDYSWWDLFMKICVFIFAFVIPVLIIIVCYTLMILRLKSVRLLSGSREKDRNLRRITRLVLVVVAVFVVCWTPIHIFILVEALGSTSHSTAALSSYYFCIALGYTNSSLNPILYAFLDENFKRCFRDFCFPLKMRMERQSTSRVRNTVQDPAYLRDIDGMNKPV
Chain of Mu-type opioid receptor (P97266 whole entry): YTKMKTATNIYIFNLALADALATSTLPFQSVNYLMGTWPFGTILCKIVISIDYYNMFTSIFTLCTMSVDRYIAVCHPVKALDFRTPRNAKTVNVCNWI
Chain of Opioid receptors; mu & kappa (Homo sapiens) (P35372 whole entry, looked up): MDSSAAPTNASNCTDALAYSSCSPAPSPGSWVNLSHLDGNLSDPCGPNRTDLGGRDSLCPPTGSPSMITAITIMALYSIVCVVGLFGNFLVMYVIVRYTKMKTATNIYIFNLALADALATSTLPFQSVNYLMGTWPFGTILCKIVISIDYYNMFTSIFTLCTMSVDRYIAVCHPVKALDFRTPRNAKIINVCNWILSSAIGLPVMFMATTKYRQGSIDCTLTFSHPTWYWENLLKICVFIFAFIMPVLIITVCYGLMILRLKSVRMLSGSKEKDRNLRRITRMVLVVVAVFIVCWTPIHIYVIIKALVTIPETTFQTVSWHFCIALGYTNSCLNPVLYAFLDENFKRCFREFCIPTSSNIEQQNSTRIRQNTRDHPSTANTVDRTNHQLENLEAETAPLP
Chain of Opioid receptors; mu & kappa (Homo sapiens) (P41145 whole entry, looked up): as the sequence (P41145 whole entry, looked up) above
T1 sequence (P41144 whole entry): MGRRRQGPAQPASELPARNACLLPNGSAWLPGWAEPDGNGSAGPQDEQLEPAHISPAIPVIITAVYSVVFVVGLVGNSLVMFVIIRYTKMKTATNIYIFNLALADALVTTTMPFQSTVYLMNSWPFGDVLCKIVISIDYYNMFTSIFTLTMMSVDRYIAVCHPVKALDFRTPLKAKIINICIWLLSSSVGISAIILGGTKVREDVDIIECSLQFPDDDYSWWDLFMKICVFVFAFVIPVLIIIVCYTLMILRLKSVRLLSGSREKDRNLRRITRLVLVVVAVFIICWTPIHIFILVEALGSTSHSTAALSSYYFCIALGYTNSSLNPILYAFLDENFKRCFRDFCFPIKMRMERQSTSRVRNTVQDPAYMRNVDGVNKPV

Turning to `COCCN1CC[C@]23CCCC[C@H]2[C@H]1Cc1cc(O)ccc13`, the values for the Ki (in assay [1]; on Mu-type opioid receptor) were 0.094 nM and 0.11 nM, respectively. The Selectivity in assay [2] was 6; in assay [3], 1.
Consider `Oc1ccc2c(c1)C[C@@H]1[C@@H]3CCCC[C@]23CCN1C/C=C/I`, for which the figures for the Ki (in assay [1]; at Mu-type opioid receptor) were 0.037 nM and 0.0048 nM, respectively. The Selectivity came to 730 in assay [2] and 0.13 in assay [3].
As for `CC(C)CN1CC[C@]23CCCC[C@H]2[C@H]1Cc1cc(O)ccc13`, the Ki (commonly a dissociation constant, usually derived from enzyme kinetics or from competition with a known ligand) amounted to 0.16 nM in assay [4] and 0.54 nM at Mu-type opioid receptor. In addition, the Selectivity was determined as 35 in assay [2] and 3 in assay [3].
Turning to `Oc1ccc2c(c1)C[C@@H]1[C@@H]3CCCC[C@]23CCN1CCC(F)(F)F`, the inhibitory constant (Ki) in assay [1] is 1.3 nM; on Mu-type opioid receptor it was 2.3 nM. Further, the Selectivity in assay [2] amounted to 21; in assay [3] it was 2.
As for `Oc1ccc2c(c1)[C@@]13CCCC[C@H]1[C@@H](C2)N(CC1CCC1)CC3` [BUTORPHAN], the results for the Ki in assay [4] and in assay [5] were 0.07 nM and 1.3 nM, respectively. In addition, the Selectivity in assay [2] was 18; in assay [3] it was 2.
On to `Oc1ccc2c(c1)C[C@@H]1[C@@H]3CCCC[C@]23CCN1CCC(O)c1ccco1` (some centres undefined), for which the Ki in assay [1] came to 12 nM; at Mu-type opioid receptor it was 4.2 nM. Besides, the results for the Selectivity in assay [2] and in assay [3] were 2 and 0.35, respectively.
Turning to `O=C(CCN1CC[C@]23CCCC[C@H]2[C@H]1Cc1cc(O)ccc13)c1cccs1`, the Ki in assay [1] was 4.5 nM; on Mu-type opioid receptor it was 0.27 nM. Besides, the Selectivity in assay [2] amounted to 2; in assay [3], 0.06.
Regarding `Oc1ccc2c(c1)C[C@@H]1[C@@H]3CCCCC23CCN1CC1CCCCC1`, the Ki in assay [4] was determined as 1.5 nM; at Mu-type opioid receptor it was 18 nM. Moreover, the Selectivity in assay [2] was 46; in assay [3], 12.
For the compound `Oc1ccc2c(c1)C[C@@H]1[C@@H]3CCCC[C@]23CCN1CC=CI`, the inhibitory constant (Ki) in assay [1] was determined as 0.65 nM; on Mu-type opioid receptor, 0.42 nM. The Selectivity in assay [2] was found to be 51; in assay [3], 0.6.
For `Oc1ccc2c(c1)C[C@@H]1[C@@H]3CCCC[C@]23CCN1CCc1ccccc1` the same measures were 1.3 nM, 0.12 nM, 2 and 0.092.
For `O=C(CCN1CC[C@]23CCCC[C@H]2[C@H]1Cc1cc(O)ccc13)c1ccccc1`, the Ki in assay [1] is 9.9 nM; at Mu-type opioid receptor, 0.43 nM. Further, the Selectivity in assay [2] was 2; in assay [3], 0.04.
Consider `Oc1ccc2c(c1)C[C@@H]1[C@@H]3CCCC[C@]23CCN1Cc1ccccc1`, for which the figures for the Ki (in assay [1]; on Mu-type opioid receptor) were 1.9 nM and 20 nM, respectively. In addition, the results for the Selectivity in assay [2] and in assay [3] were 220 and 11, respectively.
On the same counts, the results for `C=CCN1CC[C@]23CCCC[C@H]2[C@H]1Cc1cc(O)ccc13` are 0.16 nM, 0.34 nM, 26 and 2.
For the compound `CN1CC[C@]23CCCC[C@H]2[C@H]1Cc1ccc(O)cc13` [LEVORPHANOL], in assay [5], the affinity corresponds to a Ki of 4.2 nM. In addition, the Selectivity in assay [2] worked out at 2; in assay [3], 0.09.
For the compound `Oc1ccc2c(c1)C[C@@H]1[C@@H]3CCCCC23CCN1Cc1cccs1`, the Ki in assay [1] came to 0.32 nM; at Mu-type opioid receptor, 1.5 nM. Also, the Selectivity came out at 160 in assay [2] and 5 in assay [3].
For `O=C(CCN1CC[C@]23CCCC[C@H]2[C@H]1Cc1cc(O)ccc13)c1ccco1` the same measures were 7.9 nM, 0.28 nM, 5 and 0.035.
For `Oc1ccc2c(c1)C[C@@H]1[C@@H]3CCCC[C@]23CCN1CCOc1ccccc1` the same measures were 15 nM, 0.92 nM, 2 and 0.06.
On the same counts, the results for `Oc1ccc2c(c1)C[C@@H]1[C@@H]3CCCC[C@]23CCN1CCC(O)c1cccs1` (some centres undefined) are 25 nM, 4.1 nM, 4 and 0.2.
As for `C#CCN1CC[C@]23CCCC[C@H]2[C@H]1Cc1ccc(O)cc13`, the Ki was determined as 0.003 nM in assay [1] and 0.0032 nM at Mu-type opioid receptor. For the same compound, the Selectivity in assay [2] came out at 210; in assay [3], 1.
Turning to `Oc1ccc2c(c1)C[C@@H]1[C@@H]3CCCC[C@]23CCN1CCCF`, the Ki in assay [4] worked out at 0.083 nM; on Mu-type opioid receptor, 0.18 nM. For the same compound, the Selectivity turned out to be 10 in assay [2] and 2 in assay [3].
On to `Oc1ccc2c(c1)C[C@@H]1[C@@H]3CCCC[C@]23CCN1Cc1ccco1`, for which the Ki in assay [1] amounted to 0.13 nM; on Mu-type opioid receptor, 0.54 nM. Moreover, the values for the Selectivity in assay [2] and in assay [3] were 65 and 4, respectively.
For `N#CCCCN1CC[C@]23CCCC[C@H]2[C@H]1Cc1cc(O)ccc13`, the results for the Ki (in assay [1]; on Mu-type opioid receptor) were 0.38 nM and 0.16 nM, respectively. Further, the values for the Selectivity in assay [2] and in assay [3] were 8 and 0.42, respectively.
On the same counts, the results for `Oc1ccc2c(c1)C[C@@H]1[C@@H]3CCCC[C@]23CCN1CCC(O)c1ccccc1` (some centres undefined) are 57 nM, 21 nM, 2 and 0.4.
`CCOCCN1CC[C@]23CCCC[C@H]2[C@H]1Cc1cc(O)ccc13`: the Ki in assay [4] was found to be 0.33 nM; at Mu-type opioid receptor, 0.26 nM. Further, the Selectivity in assay [2] was determined as 16; in assay [3], 0.8.
On to `Oc1ccc2c(c1)[C@@]13CCCC[C@H]1[C@@H](C2)N(CC1CC1)CC3` [CYCLORPHAN], for which the Ki in assay [5] amounted to 0.22 nM.
As for `Oc1ccc2c(c1)C[C@@H]1[C@@H]3CCCCC23CCN1CC1CCCC1`, the Ki was 0.21 nM in assay [4] and 0.96 nM on Mu-type opioid receptor. For the same compound, the Selectivity turned out to be 33 in assay [2] and 5 in assay [3].
Consider `N#CCCN1CC[C@]23CCCC[C@H]2[C@H]1Cc1cc(O)ccc13`, for which the Ki in assay [1] is 0.23 nM; at Mu-type opioid receptor, 0.33 nM. Besides, the figures for the Selectivity in assay [2] and in assay [3] were 11 and 1.4, respectively.
